Results on 25 compounds are retold here after ChEMBL document CHEMBL4265915, “b-Annulated 1,4-dihydropyridines as Notch inhibitors” (Bioorg Med Chem Lett, 2018).

Test [1] addresses T1, Neurogenic locus notch homolog protein 1 (Homo sapiens, UniProt P46531). Nature of the test: Inhibition of Notch1 deltaE mutant (unknown origin) expressed in HEK293 cells after 16 hrs by […] luciferase reporter gene assay. Format: cell-based. On the technique in general: Resazurin is reduced to fluorescent resorufin, in cell work by metabolically active cells.
Target sequence in this assay (P46531 19-2555 limits assumed): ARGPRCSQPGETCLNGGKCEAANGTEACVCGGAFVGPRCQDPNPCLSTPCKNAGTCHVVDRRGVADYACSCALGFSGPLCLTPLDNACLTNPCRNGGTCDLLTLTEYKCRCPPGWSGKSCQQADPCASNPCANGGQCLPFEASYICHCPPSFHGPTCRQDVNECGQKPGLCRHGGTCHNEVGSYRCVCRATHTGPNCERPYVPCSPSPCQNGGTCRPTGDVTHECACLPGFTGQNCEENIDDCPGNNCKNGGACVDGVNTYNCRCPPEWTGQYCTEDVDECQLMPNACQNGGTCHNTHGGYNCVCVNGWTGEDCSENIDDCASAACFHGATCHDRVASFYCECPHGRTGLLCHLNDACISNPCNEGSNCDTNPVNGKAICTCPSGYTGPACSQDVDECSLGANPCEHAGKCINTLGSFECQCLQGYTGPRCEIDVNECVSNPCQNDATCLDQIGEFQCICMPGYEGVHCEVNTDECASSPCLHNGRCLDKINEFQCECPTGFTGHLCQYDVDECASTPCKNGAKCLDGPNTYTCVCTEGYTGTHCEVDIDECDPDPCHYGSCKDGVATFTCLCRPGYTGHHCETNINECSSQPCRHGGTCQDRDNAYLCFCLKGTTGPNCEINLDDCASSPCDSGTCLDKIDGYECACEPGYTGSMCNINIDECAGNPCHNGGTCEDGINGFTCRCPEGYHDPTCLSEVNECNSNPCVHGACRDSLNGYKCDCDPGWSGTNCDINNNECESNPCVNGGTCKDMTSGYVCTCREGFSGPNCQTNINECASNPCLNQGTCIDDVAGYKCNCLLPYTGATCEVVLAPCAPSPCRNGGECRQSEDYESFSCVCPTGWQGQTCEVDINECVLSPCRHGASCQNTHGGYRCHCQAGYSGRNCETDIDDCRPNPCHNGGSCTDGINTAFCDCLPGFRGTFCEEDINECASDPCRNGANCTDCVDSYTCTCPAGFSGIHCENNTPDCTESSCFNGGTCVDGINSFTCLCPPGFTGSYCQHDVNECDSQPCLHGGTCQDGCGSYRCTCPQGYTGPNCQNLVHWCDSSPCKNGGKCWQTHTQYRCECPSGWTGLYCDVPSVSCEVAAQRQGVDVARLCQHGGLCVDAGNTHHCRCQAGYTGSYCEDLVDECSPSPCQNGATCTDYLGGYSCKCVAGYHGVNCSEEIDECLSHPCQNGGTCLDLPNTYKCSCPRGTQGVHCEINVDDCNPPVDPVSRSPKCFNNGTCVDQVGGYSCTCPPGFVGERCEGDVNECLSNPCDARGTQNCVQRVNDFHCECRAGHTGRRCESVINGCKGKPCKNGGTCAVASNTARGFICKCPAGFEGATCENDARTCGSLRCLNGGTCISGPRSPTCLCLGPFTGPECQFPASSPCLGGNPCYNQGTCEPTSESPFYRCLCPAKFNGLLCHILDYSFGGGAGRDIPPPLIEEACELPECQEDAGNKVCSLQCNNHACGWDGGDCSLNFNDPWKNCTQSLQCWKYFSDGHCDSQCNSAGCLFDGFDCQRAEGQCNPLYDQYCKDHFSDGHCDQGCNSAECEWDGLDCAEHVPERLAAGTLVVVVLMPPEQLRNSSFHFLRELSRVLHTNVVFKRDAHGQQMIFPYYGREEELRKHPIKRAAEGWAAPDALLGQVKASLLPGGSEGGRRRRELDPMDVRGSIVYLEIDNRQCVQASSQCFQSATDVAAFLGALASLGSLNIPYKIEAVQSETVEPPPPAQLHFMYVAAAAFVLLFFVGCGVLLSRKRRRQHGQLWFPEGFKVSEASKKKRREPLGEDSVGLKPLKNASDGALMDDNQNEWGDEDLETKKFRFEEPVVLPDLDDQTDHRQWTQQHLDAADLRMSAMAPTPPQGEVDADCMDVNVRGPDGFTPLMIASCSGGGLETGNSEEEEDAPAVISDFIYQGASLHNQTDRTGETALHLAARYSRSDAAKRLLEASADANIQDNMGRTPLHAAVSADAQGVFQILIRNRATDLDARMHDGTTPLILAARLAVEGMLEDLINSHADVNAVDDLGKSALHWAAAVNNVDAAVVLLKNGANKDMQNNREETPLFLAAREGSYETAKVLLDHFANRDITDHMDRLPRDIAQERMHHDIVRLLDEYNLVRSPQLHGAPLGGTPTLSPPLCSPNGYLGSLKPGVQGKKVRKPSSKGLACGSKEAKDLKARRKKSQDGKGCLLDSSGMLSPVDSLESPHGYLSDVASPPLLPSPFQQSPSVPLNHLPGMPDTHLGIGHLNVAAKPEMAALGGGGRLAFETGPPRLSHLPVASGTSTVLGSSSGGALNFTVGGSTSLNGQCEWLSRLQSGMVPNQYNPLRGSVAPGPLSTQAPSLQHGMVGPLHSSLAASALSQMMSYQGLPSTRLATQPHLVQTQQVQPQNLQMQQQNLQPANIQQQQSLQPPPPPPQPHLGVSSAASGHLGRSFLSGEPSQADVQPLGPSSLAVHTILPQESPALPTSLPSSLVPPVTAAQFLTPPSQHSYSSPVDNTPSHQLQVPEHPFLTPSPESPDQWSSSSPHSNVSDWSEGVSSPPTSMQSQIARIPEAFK

Test [2] concerns HCT-116. Nature of the test: Antiproliferative activity against human HCT116 cells after 72 hrs by SYBR green dye based fluorescence assay. The test is classed as functional, cell-based. The note with it: for IC50: HCT-116, 72 h. In short, it runs like this:
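HCT-116 colon cancer cells were incubated for 72 h with a concentration series of test agent, with a vehicle-treated control. Proliferation was measured, and the IC50 was derived from the dose-response curve.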

Test [3] has as its system HCT-116. Nature of the test: Potency index, ratio of DAPM IC50 to compound IC50 for antiproliferative activity against human HCT116 cells. Format: functional.
Test [4] addresses T1, Neurogenic locus notch homolog protein 1. Briefly: Potency index, ratio of FLI-06 IC50 to compound IC50 for inhibition of Notch1 deltaE mutant (unknown origin).
Target sequence in this assay (P46531 whole entry): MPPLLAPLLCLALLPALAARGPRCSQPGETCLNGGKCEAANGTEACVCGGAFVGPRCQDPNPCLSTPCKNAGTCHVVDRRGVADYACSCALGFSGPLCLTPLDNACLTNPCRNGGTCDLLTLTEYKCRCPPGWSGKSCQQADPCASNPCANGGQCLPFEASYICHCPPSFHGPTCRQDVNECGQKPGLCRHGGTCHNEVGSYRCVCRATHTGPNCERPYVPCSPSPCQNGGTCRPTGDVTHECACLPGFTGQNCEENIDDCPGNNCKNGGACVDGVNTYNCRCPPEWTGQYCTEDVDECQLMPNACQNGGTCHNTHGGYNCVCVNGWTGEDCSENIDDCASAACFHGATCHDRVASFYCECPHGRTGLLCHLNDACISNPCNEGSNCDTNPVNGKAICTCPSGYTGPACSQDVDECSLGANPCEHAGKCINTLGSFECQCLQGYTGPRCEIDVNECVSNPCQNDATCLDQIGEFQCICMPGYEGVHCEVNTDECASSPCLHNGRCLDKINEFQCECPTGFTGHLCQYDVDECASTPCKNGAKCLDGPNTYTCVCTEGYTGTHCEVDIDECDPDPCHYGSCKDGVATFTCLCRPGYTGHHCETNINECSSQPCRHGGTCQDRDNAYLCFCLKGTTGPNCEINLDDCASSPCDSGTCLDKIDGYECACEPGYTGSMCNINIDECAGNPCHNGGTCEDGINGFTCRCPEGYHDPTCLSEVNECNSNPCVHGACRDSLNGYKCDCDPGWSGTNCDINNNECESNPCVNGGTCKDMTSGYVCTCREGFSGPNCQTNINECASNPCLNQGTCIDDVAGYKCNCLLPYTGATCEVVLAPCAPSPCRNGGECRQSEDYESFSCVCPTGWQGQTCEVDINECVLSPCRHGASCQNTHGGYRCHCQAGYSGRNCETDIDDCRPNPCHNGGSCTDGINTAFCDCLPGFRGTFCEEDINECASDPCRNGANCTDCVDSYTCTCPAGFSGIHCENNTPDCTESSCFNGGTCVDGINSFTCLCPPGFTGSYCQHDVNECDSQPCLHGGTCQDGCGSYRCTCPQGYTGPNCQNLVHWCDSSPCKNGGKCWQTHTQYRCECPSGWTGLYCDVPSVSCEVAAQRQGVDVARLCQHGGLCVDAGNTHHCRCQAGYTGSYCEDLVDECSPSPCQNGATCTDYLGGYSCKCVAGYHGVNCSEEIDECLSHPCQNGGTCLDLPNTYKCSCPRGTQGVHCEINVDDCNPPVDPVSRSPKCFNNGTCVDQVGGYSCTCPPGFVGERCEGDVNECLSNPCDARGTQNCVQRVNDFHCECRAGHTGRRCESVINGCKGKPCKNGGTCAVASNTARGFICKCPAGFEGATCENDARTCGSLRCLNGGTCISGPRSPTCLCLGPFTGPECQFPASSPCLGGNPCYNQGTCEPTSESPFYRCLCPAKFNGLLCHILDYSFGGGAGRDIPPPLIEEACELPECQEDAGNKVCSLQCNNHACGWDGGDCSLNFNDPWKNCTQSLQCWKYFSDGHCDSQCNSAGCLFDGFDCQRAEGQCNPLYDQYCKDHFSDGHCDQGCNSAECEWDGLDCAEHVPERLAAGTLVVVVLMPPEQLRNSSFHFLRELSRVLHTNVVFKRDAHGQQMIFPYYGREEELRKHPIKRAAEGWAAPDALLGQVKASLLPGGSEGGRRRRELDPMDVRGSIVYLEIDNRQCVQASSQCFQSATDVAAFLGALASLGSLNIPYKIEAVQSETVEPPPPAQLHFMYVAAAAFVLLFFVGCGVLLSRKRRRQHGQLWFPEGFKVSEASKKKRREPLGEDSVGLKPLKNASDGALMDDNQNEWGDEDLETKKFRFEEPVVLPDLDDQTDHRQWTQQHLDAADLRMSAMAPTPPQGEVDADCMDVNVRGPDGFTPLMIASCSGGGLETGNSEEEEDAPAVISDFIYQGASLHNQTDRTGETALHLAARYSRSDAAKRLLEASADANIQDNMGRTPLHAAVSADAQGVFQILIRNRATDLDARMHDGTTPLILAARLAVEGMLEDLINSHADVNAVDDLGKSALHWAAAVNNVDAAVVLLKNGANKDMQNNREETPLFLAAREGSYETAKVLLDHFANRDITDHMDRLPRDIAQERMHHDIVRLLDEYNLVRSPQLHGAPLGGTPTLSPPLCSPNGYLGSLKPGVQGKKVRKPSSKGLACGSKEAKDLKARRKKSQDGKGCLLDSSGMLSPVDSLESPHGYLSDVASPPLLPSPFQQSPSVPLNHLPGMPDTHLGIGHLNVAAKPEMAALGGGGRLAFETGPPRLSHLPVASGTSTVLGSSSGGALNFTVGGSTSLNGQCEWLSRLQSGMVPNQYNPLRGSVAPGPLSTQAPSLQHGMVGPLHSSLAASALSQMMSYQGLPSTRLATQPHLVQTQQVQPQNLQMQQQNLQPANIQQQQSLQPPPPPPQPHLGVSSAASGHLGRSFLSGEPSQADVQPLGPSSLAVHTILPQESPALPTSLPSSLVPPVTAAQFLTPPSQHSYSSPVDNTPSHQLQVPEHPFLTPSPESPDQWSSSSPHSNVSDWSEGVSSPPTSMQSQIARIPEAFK

Usually IC50 stands for the midpoint of a concentration-inhibition curve. Low values mean greater potency, high ones weaker potency. `CC1=C(C(=O)OCc2ccc(C(C)(C)C)cc2)C(c2cccc(Br)c2)C2=C(CC(C)(C)CC2=O)N1` (configuration not stated) had a concentration for half-maximal inhibition (IC50) in test [1] of 4270 nM. Same read-out and setting: in the case of `CC1=C(C(=O)OC2CCCCC2)C(c2cccc(Br)c2)C2=C(CC(C)(C)CC2=O)N1` (configuration not stated) it was 4150 nM; in that of `CC1=C(C(=O)OCC2CCN(C(=O)OC(C)(C)C)CC2)C(c2ccc(Br)cc2F)C2=C(CC(C)(C)CC2=O)N1` (configuration not stated), greater than 10000 nM. Take `COC(=O)[C@@H](NC(=O)[C@H](C)NC(=O)Cc1cc(F)cc(F)c1)c1ccccc1`: in the test with HCT-116 [2], the Activity result is “Dose-dependent effect” and the IC50 was 12000 nM. `CC1=C(C(=O)OCC2CCN(C(=O)OC(C)(C)C)CC2)C(c2cccc(C(C)C)c2)C2=C(CC(C)(C)CC2=O)N1` (configuration not stated) displayed an IC50 in test [1] of 3320 nM. In test [1], `CC1=C(C(=O)OCC2CCN(C(=O)OC(C)(C)C)CC2)C(c2ccc3ccccc3n2)C2=C(CC(C)(C)CC2=O)N1` (configuration not stated) displayed an IC50 of 330 nM. `CC1=C(C(=O)OCC2CCN(C(=O)OC(C)(C)C)CC2)C(c2ccc3c(c2)OCCO3)C2=C(CC(C)(C)CC2=O)N1` (configuration not stated) came in with an IC50 in test [1] of 1520 nM.

In test [1], `CC1=C(C(=O)OCC2CCN(C(=O)OC(C)(C)C)CC2)C(c2ccc(-c3ccccc3)cc2)C2=C(CC(C)(C)CC2=O)N1` (configuration not stated) had an IC50 greater than 10000 nM. Compound `CC1=C(C(=O)OC2CCN(C(=O)OC(C)(C)C)CC2)C(c2cccc(Br)c2)C2=C(CC(C)(C)CC2=O)N1` (configuration not stated) showed an IC50 in test [1] greater than 10000 nM. In test [1], `CC1=C(C(=O)O[C@H](CC#N)c2ccccc2)C(c2cccc(Br)c2)C2=C(CC(C)(C)CC2=O)N1` (some centres not stated) yielded an IC50 greater than 10000 nM. The same measure, in the same setting: under `CC1=C(C(=O)OC2CCCCC2)C(c2cccc(C(F)(F)F)c2)C2=C(CC(C)(C)CC2=O)N1` (configuration not stated) stands 14700 nM.

Take `CC1=C(C(=O)OCC2CCN(C(=O)OC(C)(C)C)CC2)C(c2cccc(-c3ccc4[nH]ccc4c3)c2)C2=C(CC(C)(C)CC2=O)N1` (configuration not stated): half-maximal inhibition in test [1] (IC50) required 770 nM. For `CC1=C(C(=O)OCC2CCN(C(=O)OC(C)(C)C)CC2)C(c2cccc([N+](=O)[O-])c2)C2=C(CC(C)(C)CC2=O)N1` (configuration not stated), the IC50 in test [1] was greater than 10000 nM. Compound `CC1=C(C(=O)OCC2CCN(C(=O)OC(C)(C)C)CC2)C(c2cccc(C(F)(F)F)c2)C2=C(CC(C)(C)CC2=O)N1` (configuration not stated) showed an IC50 in test [1] of 760 nM.

`CC1=C(C(=O)OCC2CCN(C(=O)OC(C)(C)C)CC2)C(c2cccc(Br)c2)C2=C(CC(C)(C)CC2=O)N1` (configuration not stated) gave an IC50 in test [1] of 360 nM.

On to `CC1=C(C(=O)OC2CCCCC2)C(c2ccc([N+](=O)[O-])cc2)C2=C(CC(C)(C)CC2=O)N1` (configuration not stated), for which, in the test on HCT-116 [2], the Activity entry was “Dose-dependent effect” and the IC50 was 1800 nM. Moreover, 2510 nM corresponded to half-maximal inhibition in test [1] (IC50).

The compound `CC1=C(C(=O)OCC2CCN(C(=O)OC(C)(C)C)CC2)C(c2cc(Cl)cc(Cl)c2)C2=C(CC(C)(C)CC2=O)N1` (configuration not stated) returned an IC50 in test [1] of 640 nM. On the same count and under the same terms, under `CC1=C(C(=O)OC2CCCCC2)C(c2ccc3c(c2)OCCO3)C2=C(CC(C)(C)CC2=O)N1` (configuration not stated) stands 12300 nM; under `CC1=C(C(=O)OCC2CCN(C(=O)OC(C)(C)C)CC2)C(c2cccc(C#N)c2)C2=C(CC(C)(C)CC2=O)N1` (configuration not stated), 220 nM; under `CC1=C(C(=O)OC23CC4CC(CC(C4)C2)C3)C(c2cccc(Br)c2)C2=C(CC(C)(C)CC2=O)N1` (configuration not stated), greater than 10000 nM. Take `CC1=C(C(=O)OCC2CCN(C(=O)OC(C)(C)C)CC2)[C@@H](c2cccc(Br)c2)C2=C(CC(C)(C)CC2=O)N1`: the IC50 in test [1] was found to be 2590 nM.

On to `CC1=C(C(=O)OC2CCCCC2)C(c2cccc(C#N)c2)C2=C(CC(C)(C)CC2=O)N1` (configuration not stated), for which half-maximal inhibition in test [1] (IC50) was put at 43200 nM. `CC1=C(C(=O)OCC2CCN(C(=O)OC(C)(C)C)CC2)[C@H](c2cccc(Br)c2)C2=C(CC(C)(C)CC2=O)N1`: the “Ratio IC50” value with HCT-116 [3] was 55; in test [4], 20. Further, in the test with HCT-116 [2], the Activity result was “Dose-dependent effect”. For the same compound, the figures for the IC50 (with HCT-116 [2]; in test [1]) were 220 nM and 130 nM, respectively. `CC1=C(C(=O)OCc2cnccn2)C(c2cccc(Br)c2)C2=C(CC(C)(C)CC2=O)N1` (configuration not stated) had an IC50 in test [1] of 860 nM. `CC1=C(C(=O)OCCC2CCN(C(=O)OC(C)(C)C)CC2)C(c2cccc(Br)c2)C2=C(CC(C)(C)CC2=O)N1` (configuration not stated): in test [1], the IC50 amounted to 2950 nM.
